PGC1a acetyl inh – inhibitors of PGC1a acetylation signal, primary screen, cell-based, U2OS, AlphaScreen, inhibitor mode | AID 651687, 2012 | inhibition, % at 15.6 µM | AlphaScreen anti-acetyl-lysine; with virally co-expressed GCN5 acetyltransferase | 0.17% of 350,000 active;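 active = every replicate shows inhibition of at least 40%; inconclusive = mean inhibition at least 40% but some replicate below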;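 also: 0% = neutral control wells and 100% = positive control wells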
Cneo AK release – Cryptococcus neoformans cell lysis inducers, primary screen, AK release luminescence, single concentration | lysis activity, % at 15 µM | 0.2% of 360,000 active | AID 651654, 2012 | C. neoformans lysis, adenylate kinase release luminescence, 4 h; normalised: neutral wells 0, clomiphene wells 100;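 active = mean lysis activity across replicates of at least 80%, whatever share of replicates individually reach that level; inactive = mean lysis activity below 80%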
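read-out = cell lysis signal | test system = log-phase Cryptococcus neoformans yeast cells | input = cells at 5 × 10^6 per mL | medium = fresh YPD growth medium | signal = luminescent adenylate kinase detection reagent | timing = 4 h at 37 °C static, read 1 h later | dosing = single dose | controls = Clomiphene as positive lysis control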
Wnt bcat act – Wnt/beta-catenin pathway activators, primary screen, cell-based, plate reader, single point. activation, % at 9.35 µM. Wnt/beta-catenin reporter cell assay, activator. AID 743398, 2014. 1.2% of 300,000 active; in the data active = activation above about 30%, passing the limit was not always enough; inconclusive = no clear call, values can overlap the other calls;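 also: 0% = neutral control wells and 100% = positive control wells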
MITF TRPM1 HTS – activators of MITF-driven TRPM1 promoter reporter, primary screen, cell-based, SK-MEL-5, luciferase, single point | AID 588334, 2011 | activation, % at 12.5 µM | 0.75% of 300,000 active | SK-MEL-5 TRPM1-promoter luciferase, 24 h; % of positive control, neutral wells = 0;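 active = mean activation of at least 80% with every replicate also reaching 80%; inconclusive = mean reaches 80% but some replicate falls short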;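 also: 0% = neutral control wells and 100% = parthenolide positive control wells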
The depositor's hits bear a star; u = inconclusive; x = no result shown. Shown are actives, neighbours in structure and some others; about 1.5% of the full set was active somewhere.

SMILES	PGC1a acetyl inh	Cneo AK release	Wnt bcat act	MITF TRPM1 HTS
O=C(c1cc(COc2ccc3c(c2)CCCC3)on1)N1CCCC1	x	-2.2	1.5	123.9*
CCOc1ccc(N2C(=O)Cc3ccccc3C2=O)cc1	43.2*	5.2	-0.4	3.3
C[C@H](CO)N1C[C@H](C)[C@@H](CN(C)C(=O)Nc2cccc3ccccc23)Oc2ccc(NC(=O)Nc3ccc4c(c3)OCO4)cc2CC1=O	-5.1	0.7	x	x
NCC[C@@H]1CC[C@@H](NC(=O)C2CCCC2)[C@@H](CO)O1	0.5	0.2	x	x
O=C(CN1CCOCC1)N1CC[C@@H]2[C@H](CO)Nc3ccc(-c4ccccc4)cc3[C@@H]21	-14.7	5.5	x	x
COCCNC(=O)[C@@H]1[C@@H](CO)[C@@H]2Cn3c(ccc(-c4ccc(F)cc4)c3=O)[C@H]1N2C	x	1.7	x	x
C[C@H](CO)N1C[C@H](C)[C@H](CN(C)Cc2ccncc2)Oc2ccc(NC(=O)CCC(F)(F)F)cc2C1=O	5.8	149.1*	x	x
O=c1c2ccccc2oc2ccc(-c3ccc4[nH]ccc4c3)cc12	5.7	-3.2	-3.1	112.6*
FC(F)(F)c1cc(-c2ccccc2)nc(N2CCCCCC2)n1	4.7	1.2	-0.4	x
CCCC(=O)OCC(=O)Nc1ccc(N=Nc2ccccc2)cc1	x	x	50.8*	64.2
CO[C@@H]1CN(C)C(=O)c2cc(NS(=O)(=O)c3cccc(C)c3)ccc2OC[C@@H](C)NC[C@H]1C	0.1	103.9*	x	x
CCOC(=O)c1cnc2cc(-c3ccc(Cl)cc3)nn2c1N	-9.4	-3.0	21.0	149.3*
C[C@@H]1CCCCO[C@H](CN(C)CC2CCCCC2)[C@H](C)CN([C@H](C)CO)C(=O)c2cc(NC(=O)Nc3cccc4ccccc34)ccc2O1	-16.6	-0.3	x	x
COc1ccc(Cn2nnc(C(=O)Nc3ccc4c(c3)OCCO4)c2N)cc1Br	-15.6	-2.7	8.9	17.8
CCOc1ccc(/C=N/N(C)c2ccccc2)cc1OC	2.1	-7.4	x	108.9*
COc1ccc(-c2cc(-c3ccccc3O)[nH]n2)cc1	-8.5	x	x	38.1
Cc1occc1C(=O)NNC(=O)c1ccccc1F	x	x	37.3*	25.9
O=C(Nc1nc2cc3c(cc2s1)OCO3)C1CCCCC1	-7.7	-2.6	32.1*	75.5
Cc1ccc2nc(SCC(=O)c3cc(C)n(C)c3C)[nH]c2c1	9.9	x	x	5.1
CC(=O)c1ccc(OCc2cc(C(=O)N3CCN4CCCC4C3)no2)cc1 (configuration not stated)	x	0.5	1.1	-3.9
Cc1ccccc1-c1ccc([C@@H]2[C@@H](CO)N3C(=O)CN(C(=O)Cc4ccccn4)C[C@H]23)cc1	-5.5	x	x	x
CC(=O)Nc1cc(NC(C)=O)cc(-c2nc3ccccc3[nH]2)c1	x	-0.1	0.4	-5.8
O=C(Nc1nnc(-c2ccc3c(c2)OCCO3)o1)C1CCCCC1	8.7	x	33.3*	58.3
Cc1cccc(-n2ncc3c(N4CCC(C)CC4)ncnc32)c1	-4.0	-12.5	38.3*	49.3
CC(C)(C)C(=O)Nc1nc2cc3c(cc2s1)OCO3	-6.5	x	42.5*	u
SMILES	PGC1a acetyl inh	Cneo AK release	Wnt bcat act	MITF TRPM1 HTS
CCC(=O)N1CC2(CCN(C(=O)NC(C)C)CC2)c2c(n(C)c3cc(OC)ccc23)[C@H]1CO	-5.3	x	x	x
COc1ccc(Nc2ccnc3ccccc23)cc1	51.2*	x	x	5.0
C/C=C/c1ccc([C@@H]2[C@@H](CO)N(C(C)=O)C23CN(C(=O)NC2CCCC2)C3)cc1	4.2	x	x	x
N=c1oc2ccccc2cc1C(=O)Nc1cccc(F)c1	6.2	-1.1	15.2	5.8
CC(=O)c1c(C)[nH]c(C(=O)Nc2cccc(C)n2)c1C	-2.0	-3.2	39.0*	60.4
c1ccc(N2CCN(c3cnccn3)CC2)nc1	x	-1.4	x	x
Cc1cccc(C)c1OCc1cc(C(=O)N2CC3C[C@@H]4CC2C[C@H](C3)C4)no1	x	1.1	36.3*	114.6*
Cc1ccc(C(=O)Nc2sc3c(c2C#N)CCCCC3)cc1C	x	-0.4	x	119.0*
O=C(Nc1cccc(-c2ccc(N3CCOCC3)nn2)c1)c1ccc(Cl)cc1	-1.0	0.5	-2.0	84.4*
O=C1CCN(Cc2ccccc2)C=C1c1ccc2ccccc2c1	x	-6.3	43.7*	50.7
C[C@@H](NC(=O)C[C@H]1CC[C@H]2[C@@H](COC[C@H](O)CN2C(=O)Nc2ccccc2)O1)c1ccccc1	2.7	-0.7	x	x
O=C(CCN1CCCCC1)N[C@@H]1CC[C@@H](CCNS(=O)(=O)c2ccc(Cl)cc2)O[C@@H]1CO	9.6	-3.7	x	x
O=C(Nc1nc2cc3c(cc2s1)OCO3)C1CC1	-8.8	-0.8	0.1	64.3
COc1ccccc1NC(=O)COc1ccccc1C(=O)c1cnn(-c2ccccc2)c1	x	x	49.9*	79.9
CNC[C@@H]1Oc2c(NS(=O)(=O)c3ccc(OC)cc3)cccc2C(=O)N([C@H](C)CO)C[C@@H]1C	2.0	-1.3	x	x
O=C(CSc1nc2ccc(NC(=O)c3ccccc3C(=O)O)cc2s1)Nc1ccc(F)c([N+](=O)[O-])c1	x	-0.4	35.0*	-2.4
CN(c1ccccc1)c1nc2ccsc2c(=O)s1	1.9	-3.6	6.6	98.7*
CC(C)NC(=O)N(C)C[C@H]1Oc2ncc(C#CC3CCCC3)cc2C(=O)N([C@H](C)CO)C[C@@H]1C	5.4	5.7	x	x
COc1ccccc1NC(=O)Nc1ccc2c(c1)CCC2	x	-2.5	18.6	111.9*
C/C=C/c1cnc2c(c1)C(=O)N([C@@H](C)CO)C[C@H](C)[C@H](CN(C)C(=O)C1CCC1)O2	8.6	x	x	x
COc1cccc(S(=O)(=O)N[C@H]2C=C[C@@H](CC(=O)NCc3ccc(F)cc3)O[C@H]2CO)c1	-9.2	0.9	x	x
CO[C@@H]1CN(C)C(=O)c2cc(NS(=O)(=O)c3ccc(C)cc3)ccc2OC[C@@H](C)N(C)C[C@H]1C	-16.9	1.0	x	x
CC(=O)c1ccc(OCc2cc(C(=O)N(C)C3CCOC3)no2)cc1 (configuration not stated)	-3.6	11.2	25.1	70.4
COc1ccc(Nc2ccnc(Nc3ccc(OC)cc3)n2)cc1	x	x	48.1*	24.6
COc1ccc(NC(=O)C2Cc3cccc(OC)c3O/C2=N\O)cc1 (configuration not stated)	10.4	-0.7	15.1	-1.3
SMILES	PGC1a acetyl inh	Cneo AK release	Wnt bcat act	MITF TRPM1 HTS
COc1ccc(N=Cc2sc(O)c3ccccc23)cc1	-15.8	0.6	34.5*	28.2
COc1cccc(C=NNC(=S)NC2CC3CCC2C3)c1O (configuration not stated)	x	x	37.2*	x
CCN(CC)c1nc(C)nc2c1cnn2CCc1ccccc1	x	-1.7	x	89.1*
COc1cc(/C=C2\C(=O)N(CCC#N)N=C2C)ccc1OCC(=O)Nc1ccccc1	2.0	-2.9	65.3*	4.7
CNC(=O)C[C@@H]1CC[C@@H]2[C@@H](COc3ccc(NC(=O)Nc4ccc(F)c(F)c4)cc3C(=O)N2C)O1	8.8	-3.1	x	x
O=C1c2ccccc2NC(c2ccc(Br)o2)N1O (configuration not stated)	-4.3	-1.1	44.0*	x

Assay outcomes: PubChem, Broad Institute
